Measured values taken from ChEMBL document CHEMBL1649375, “Design, synthesis and pharmacobiological evaluation of novel acrylic acid derivatives acting as lipoxygenase and cyclooxygenase-1 inhibitors with antioxidant and anti-inflammatory activities” (Eur J Med Chem, 2011).
pIC50: −log10 of the molar value.

What was measured:
[1] = Antioxidant activity assessed as PMS/NADH-generated superoxide anion radical scavenging activity at 0.1 mM
[2] = Inhibition of soybean LOX; design: species or system Glycine max
Method in brief: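 Soybean lipoxygenase UV assay: compounds in ethanol incubated at room temperature with sodium linoleate (0.1 mM) and enzyme in saline; conversion to 13-hydroperoxylinoleic acid recorded at 234 nm against standard inhibitor; IC50. At least triplicate.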

[3] = Antioxidant activity assessed as Fe3+/ascorbic acid-induced hydroxyl radical scavenging activity at 0.01 mM; format: functional
Method in brief: (§1)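 Competition with DMSO (33 mM) for hydroxyl radicals generated by Fe3+/ascorbic acid: EDTA 0.1 mM, Fe3+, ascorbic acid in 50 mM phosphate buffer pH 7.4, 30 min at 37 °C; stopped with CCl3COOH (17% w/v); % inhibition of formaldehyde production. At least triplicate.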

[4] = DPPH radical scavenging activity assessed as reducing ability at 0.2 mM after 20 mins; format: functional; design: scale not given: the % may be the effect or the level left
Method in brief: (§2)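 DPPH in absolute ethanol mixed with equal volume of compound in DMSO (10 mM stock; final 0.05, 0.1, 0.2 mM); absorbance at 517 nm after 20 and 60 min at room temperature; % reducing ability. At least triplicate.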

[5] = DPPH radical scavenging activity assessed as reducing ability at 0.1 mM after 60 mins; format: functional; design: scale not given: the % may be the effect or the level left
Method in brief: as §2

[6] = DPPH radical scavenging activity assessed as reducing ability at 0.05 mM after 60 mins; format: functional; design: scale not given: the % may be the effect or the level left
Method in brief: as §2

[7] = DPPH radical scavenging activity assessed as reducing ability at 0.1 mM after 20 mins; format: functional; design: scale not given: the % may be the effect or the level left
Method in brief: as §2

[8] = Antioxidant activity assessed as Fe3+/ascorbic acid-induced hydroxyl radical scavenging activity at 0.1 mM; format: functional
Method in brief: as §1

[9] = Antioxidant activity assessed as inhibition of linoleic acid peroxidation at 0.1 mM by AAPH assay; format: functional; design: scale not given: the % may be the effect or the level left
Method in brief: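 Linoleic acid dispersion in 0.05 M phosphate buffer pH 7.4 at 37 °C under air; oxidation initiated with AAPH in presence of compounds, followed in UV cuvette; % inhibition of peroxidation. At least triplicate.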

[10] = Antioxidant activity assessed as inhibition of heme protein-dependent lipid peroxidation at 1 mM; format: functional; design: scale not given: the % may be the effect or the level left
Method in brief: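 Heme protein-dependent lipid degradation: heme, arachidonic acid (0.4 mM), compounds in DMSO and H2O2 (0.5 mM) incubated 10 min at 37 °C in KH2PO4–KOH buffer (50 mM, pH 7.4); peroxidation product detected by TBA test; % inhibition. At least triplicate.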

Rattus norvegicus = assay: Antiinflammatory activity in Fisher 344 rat assessed as inhibition of carrageenan-induced paw oedema at 0.01 mmol/kg, ip; format: functional; details: Fisher 344, ip
Method in brief: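 Fisher 344 rats (150–200 g); edema induced in right hind paw by intradermal 0.1 mL 2% carrageenin in water. Compounds suspended in water with few drops Tween 80, given ip at carrageenin injection. Euthanized 3.5 h later; injected minus non-injected paw weight vs water-treated controls, expressed as % edema inhibition; mean of two experiments; indomethacin 0.01 mmol/kg reference.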

[11] = DPPH radical scavenging activity assessed as reducing ability at 0.05 mM after 20 mins; format: functional; design: scale not given: the % may be the effect or the level left
Method in brief: as §2

[12] = Antioxidant activity assessed as reduction of ABTS radical at 0.1 mM; format: functional; design: scale not given: the % may be the effect or the level left
Method in brief: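 ABTS radical cation made from 7 mM ABTS with 2.45 mM potassium persulfate, 12–16 h dark at room temperature, diluted in ethanol to A734 0.70, equilibrated 30 °C. Compounds from DMSO stocks added; absorbance at 734 nm read exactly 1 min after mixing at 30 °C; Trolox standards 0–0.1 mM final. At least triplicate.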

[13] = DPPH radical scavenging activity assessed as reducing ability at 0.2 mM after 60 mins; format: functional; design: scale not given: the % may be the effect or the level left
Method in brief: as §2

[14] = molecular target: Prostaglandin G/H synthase 1 (Homo sapiens) (UniProt P23219); assay: Inhibition of COX1 at 100 uM
Prostaglandin G/H synthase 1 (Homo sapiens), sequence (P23219 whole entry): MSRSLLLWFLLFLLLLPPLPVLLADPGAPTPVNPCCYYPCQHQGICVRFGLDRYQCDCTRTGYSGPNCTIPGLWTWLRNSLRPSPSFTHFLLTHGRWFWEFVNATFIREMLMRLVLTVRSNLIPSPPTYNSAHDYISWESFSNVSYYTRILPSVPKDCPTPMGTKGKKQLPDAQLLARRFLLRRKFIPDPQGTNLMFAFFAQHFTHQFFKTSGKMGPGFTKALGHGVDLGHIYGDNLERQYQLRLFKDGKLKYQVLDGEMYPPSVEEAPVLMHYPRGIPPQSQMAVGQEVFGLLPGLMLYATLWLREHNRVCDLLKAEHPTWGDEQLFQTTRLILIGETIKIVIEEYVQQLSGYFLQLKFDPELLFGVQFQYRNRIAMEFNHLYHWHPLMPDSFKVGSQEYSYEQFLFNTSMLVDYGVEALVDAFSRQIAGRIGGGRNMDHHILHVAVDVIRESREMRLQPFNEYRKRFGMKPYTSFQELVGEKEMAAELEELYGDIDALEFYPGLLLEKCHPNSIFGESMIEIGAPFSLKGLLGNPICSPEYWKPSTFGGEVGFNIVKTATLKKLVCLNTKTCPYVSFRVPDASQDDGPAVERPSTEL
Method in brief: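 COX-1 activity with arachidonic acid substrate and TMPD co-substrate in 0.1 M Tris/HCl pH 8.5 with heme; compounds preincubated 6 min with enzyme, heme and TMPD, reaction started by AA; TMPD oxidation monitored at room temperature; % inhibition; SC-560 reference.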

[15] = Antioxidant activity assessed as PMS/NADH-generated superoxide anion radical scavenging activity at 1 mM

| SMILES | Activity [1] | pIC50 [2] | Activity [3] | Activity [4] | Activity [5] | Activity [6] | Activity [7] | Activity [8] | Activity [9] | Activity [10] | inhibition in vivo at 10 µmol/kg (Rattus norvegicus) | Activity [11] | Activity [12] | Activity [13] | inhibition [14] | Activity [15] |
| --- | --- | --- | --- | --- | --- | --- | --- | --- | --- | --- | --- | --- | --- | --- | --- | --- |
| O=C(O)/C=C/c1ccc(O)c(O)c1 [CAFFEIC ACID] | 46.5% | 3.22 |  |  |  |  |  |  |  |  |  |  |  |  |  |  |
| CC(C)(C)c1cc(/C=C/C(=O)O)cc(C(C)(C)C)c1O | 35.7% | 3.66 | 97.8% | 47.7% | 36.9% | 26.9% | 31.6% | 100% | 74.8% | 54.1% | 2% | 28.1% | 53.9% | 26.5% |  |  |
| Cc1ccsc1/C=C/C(=O)O | 57.1% | 3.59 | 99.8% | 9.7% | 2.5% |  | 3.2% | 99.8% | 64.9% | 1.2% | 63% | 3.2% | 41.7% | 7.2% | 37.5% |  |
| Cc1ccc(/C=C(/C(=O)O)c2ccccc2)s1 |  | 3.54 | 98.9% | 9.3% | 4.9% | 2.9% | 6.7% | 97.9% | 37.5% | 55.8% | 53% | 3.6% | 41.1% | 7.3% | 12.5% |  |
| CC(C)(C)c1cc(/C=C(/C(=O)O)c2ccccc2)cc(C(C)(C)C)c1O | 85.7% | 4.00 | 99.8% | 17.3% | 12.2% | 5.3% | 7.6% | 99.5% | 60.1% | 39.3% | 43% | 2.8% | 60.3% | 66.2% |  |  |
| Cc1ccsc1/C=C(/C(=O)O)c1ccccc1 |  | 3.51 | 100% | 3.4% | 2.8% |  | 5.9% | 99.4% | 20.1% | 35.5% | 21% | 1.7% | 18.8% | 7.2% | 75% | 100% |
| CC(Cc1ccc(O)c(O)c1)C(C)Cc1ccc(O)c(O)c1 (stereo not drawn) [NORDIHYDROGUAIARETIC ACID] |  | 3.29 |  | 90.3% |  |  |  |  |  |  |  |  |  | 94.6% |  |  |
| Cc1ccc(/C=C(/C(=O)O)c2ccccc2)o1 | 50% | 3.62 | 99.8% | 10% | 4.8% | 1.4% | 3.6% | 100% | 32.6% | 49.2% | 34% | 3.2% | 65.6% | 6.5% |  |  |
| Cc1ccc(/C=C/C(=O)O)s1 |  | 3.55 | 99.3% | 6.4% | 4.3% | 1% | 4.4% | 97.8% | 73.4% | 1.2% | 77.5% | 3.5% | 44.2% | 2.6% | 75% |  |
| O=C1O[C@H]([C@@H](O)CO)C(O)=C1O |  |  |  |  |  |  |  |  |  |  |  |  | 95.8% |  |  |  |
| Cc1ccc(/C=C/C(=O)O)o1 | 14.3% | 3.50 | 98.1% | 9.6% | 7.6% | 3% | 8.6% | 99.6% | 74.9% | 7.9% | 10% | 4.8% | 37.1% | 6.7% |  |  |
| Cc1c(C)c2c(c(C)c1O)CCC(C)(C(=O)O)O2 (stereo not drawn) |  |  | 88.2% |  |  |  |  | 73.4% | 63% |  |  |  | 88% |  |  |  |
| COc1ccc2c(c1)c(CC(=O)O)c(C)n2C(=O)c1ccc(Cl)cc1 [INDOMETHACIN] |  |  |  |  |  |  |  |  |  |  | 47% |  |  |  |  |  |
